Results published in ChEMBL document CHEMBL1140405, “6-Acylamino-2-aminoquinolines as potent melanin-concentrating hormone 1 receptor antagonists. Identification, structure-activity relationship, and investigation of binding mode” (J Med Chem, 2005).
Converted amounts (≈) assume the structure as drawn. “And” between values parts separate entries of the source, which are not always exact repeats. Equal entries are not always repeated. Blank lines part the entries; values can stand above or below the compound they belong to.

How the values were obtained:
[1] = biological target: T1, 5-hydroxytryptamine receptor 2C (Homo sapiens, UniProt P28335); test: Inhibitory concentration against human 5-hydroxytryptamine 2C receptor expressed in CHO-K1 cells using [3H]mesulergine; assay type: cell-based
T1 sequence (P28335 whole entry): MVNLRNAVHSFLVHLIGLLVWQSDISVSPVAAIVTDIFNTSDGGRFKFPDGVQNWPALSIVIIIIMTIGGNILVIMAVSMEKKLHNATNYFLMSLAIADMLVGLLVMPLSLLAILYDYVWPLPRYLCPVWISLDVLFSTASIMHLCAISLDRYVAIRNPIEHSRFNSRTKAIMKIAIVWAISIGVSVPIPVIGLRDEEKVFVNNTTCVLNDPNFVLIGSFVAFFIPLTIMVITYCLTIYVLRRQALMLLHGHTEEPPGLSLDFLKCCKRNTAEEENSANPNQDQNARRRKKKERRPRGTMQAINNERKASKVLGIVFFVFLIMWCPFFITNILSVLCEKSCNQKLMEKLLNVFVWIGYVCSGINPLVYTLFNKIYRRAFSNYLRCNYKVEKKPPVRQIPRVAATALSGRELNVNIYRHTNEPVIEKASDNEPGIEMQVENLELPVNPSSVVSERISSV
Summary of the method: (§1)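 SPA competition binding on purchased membranes from CHO-K1 cells expressing h5-HT2c (4 μg/well), with YSi-WGA beads (0.4 mg/well) and [3H]mesulergine tracer, across various test-compound concentrations. Buffer is 50 mM Tris pH 7.7, 50 mM MgCl2 and 0.1% pargyline. Nonspecific binding uses 1 μM cold mesulergine. IC50 is taken by nonlinear regression.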

[2] = biological target: Melanin-concentrating hormone receptor 1 (Homo sapiens, UniProt Q99705); test: Displacement of 150p M [125I]MCH from human MCH1R expressed in CHO-K1 cells at 10 uM; assay type: cell-based
Chain of Melanin-concentrating hormone receptor 1 (Q99705 whole entry): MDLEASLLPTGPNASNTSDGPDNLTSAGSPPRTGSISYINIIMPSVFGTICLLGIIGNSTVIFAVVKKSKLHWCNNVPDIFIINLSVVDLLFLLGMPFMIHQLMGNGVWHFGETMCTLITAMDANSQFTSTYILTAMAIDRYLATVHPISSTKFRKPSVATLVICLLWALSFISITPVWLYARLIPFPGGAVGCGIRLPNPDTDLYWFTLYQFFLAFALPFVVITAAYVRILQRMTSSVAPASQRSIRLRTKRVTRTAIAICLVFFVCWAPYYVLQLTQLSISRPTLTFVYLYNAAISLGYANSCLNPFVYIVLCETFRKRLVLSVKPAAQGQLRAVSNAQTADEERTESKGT

[3] = biological target: Melanin-concentrating hormone receptor 2 (Homo sapiens, UniProt Q969V1); test: Displacement of 30 pM [125I]-MCH from human MCH2R expressed in CHO-K1 in whole-cell binding assay
Chain of Melanin-concentrating hormone receptor 2 (Q969V1 whole entry): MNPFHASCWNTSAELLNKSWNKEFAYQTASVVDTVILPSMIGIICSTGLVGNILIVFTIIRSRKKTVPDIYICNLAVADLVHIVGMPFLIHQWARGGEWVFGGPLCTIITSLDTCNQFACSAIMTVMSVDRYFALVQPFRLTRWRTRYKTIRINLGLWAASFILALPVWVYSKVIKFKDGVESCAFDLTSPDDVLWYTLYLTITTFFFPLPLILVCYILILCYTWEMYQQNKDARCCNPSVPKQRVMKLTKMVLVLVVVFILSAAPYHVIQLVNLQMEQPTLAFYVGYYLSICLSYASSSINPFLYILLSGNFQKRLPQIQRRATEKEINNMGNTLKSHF

[4] = Solubility was determined by addition of 10 mM DMSO solution of test compound to PBS (pH 7) until opalescence
Histamine H2 receptor [5] = biological target: T2, Histamine H2 receptor (Homo sapiens, UniProt P25021); test: Inhibitory concentration against Histamine H2 receptor
T2 sequence (P25021 whole entry): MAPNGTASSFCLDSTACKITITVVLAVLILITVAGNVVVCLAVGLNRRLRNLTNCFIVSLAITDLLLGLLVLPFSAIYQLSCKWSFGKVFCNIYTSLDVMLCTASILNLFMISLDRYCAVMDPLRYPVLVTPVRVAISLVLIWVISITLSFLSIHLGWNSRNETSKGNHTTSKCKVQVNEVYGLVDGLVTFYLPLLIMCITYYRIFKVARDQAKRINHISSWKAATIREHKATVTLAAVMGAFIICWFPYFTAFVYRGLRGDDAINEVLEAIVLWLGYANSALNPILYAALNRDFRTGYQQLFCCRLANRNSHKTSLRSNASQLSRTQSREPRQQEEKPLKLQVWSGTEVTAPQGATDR

Histamine H1 receptor [6] = biological target: T3, Histamine H1 receptor (Homo sapiens, UniProt P35367); test: Inhibitory concentration against Histamine H1 receptor
T3 sequence (P35367 whole entry): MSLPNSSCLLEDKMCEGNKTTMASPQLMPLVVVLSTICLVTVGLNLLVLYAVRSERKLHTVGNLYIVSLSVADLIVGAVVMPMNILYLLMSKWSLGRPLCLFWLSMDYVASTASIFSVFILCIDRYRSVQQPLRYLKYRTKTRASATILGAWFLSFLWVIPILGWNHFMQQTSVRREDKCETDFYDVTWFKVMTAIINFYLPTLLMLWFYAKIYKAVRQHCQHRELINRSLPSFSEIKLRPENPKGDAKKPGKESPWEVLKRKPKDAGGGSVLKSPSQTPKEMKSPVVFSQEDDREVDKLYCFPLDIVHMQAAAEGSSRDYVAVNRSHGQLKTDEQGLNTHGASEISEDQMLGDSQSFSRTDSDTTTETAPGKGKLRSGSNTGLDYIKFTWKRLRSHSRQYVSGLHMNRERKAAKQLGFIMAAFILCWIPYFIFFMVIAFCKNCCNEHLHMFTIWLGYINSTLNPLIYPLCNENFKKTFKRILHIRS

[7] = biological target: Sodium-dependent dopamine transporter (Homo sapiens, UniProt Q01959); test: Inhibitory concentration against dopamine transporter
Chain of Sodium-dependent dopamine transporter (Q01959 whole entry): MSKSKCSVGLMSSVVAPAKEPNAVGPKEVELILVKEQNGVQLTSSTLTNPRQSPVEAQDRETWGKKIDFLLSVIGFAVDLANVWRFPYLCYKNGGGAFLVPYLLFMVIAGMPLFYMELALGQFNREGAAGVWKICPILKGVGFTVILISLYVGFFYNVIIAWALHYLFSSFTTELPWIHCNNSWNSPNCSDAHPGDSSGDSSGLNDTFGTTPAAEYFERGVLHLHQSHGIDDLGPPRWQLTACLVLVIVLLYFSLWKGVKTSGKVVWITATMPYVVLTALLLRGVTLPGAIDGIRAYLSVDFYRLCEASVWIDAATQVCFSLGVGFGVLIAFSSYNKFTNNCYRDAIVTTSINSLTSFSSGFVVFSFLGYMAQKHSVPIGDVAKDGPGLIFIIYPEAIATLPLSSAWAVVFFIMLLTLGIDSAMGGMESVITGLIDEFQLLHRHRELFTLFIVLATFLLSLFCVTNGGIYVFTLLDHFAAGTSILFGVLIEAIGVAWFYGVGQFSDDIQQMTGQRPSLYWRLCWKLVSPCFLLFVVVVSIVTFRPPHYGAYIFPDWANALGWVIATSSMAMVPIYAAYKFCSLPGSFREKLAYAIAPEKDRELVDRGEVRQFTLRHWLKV

[8] = biological target: 5-hydroxytryptamine receptor 1B (Homo sapiens, UniProt P28222); test: Inhibitory concentration against 5-hydroxytryptamine 1B receptor
Chain of 5-hydroxytryptamine receptor 1B (P28222 whole entry): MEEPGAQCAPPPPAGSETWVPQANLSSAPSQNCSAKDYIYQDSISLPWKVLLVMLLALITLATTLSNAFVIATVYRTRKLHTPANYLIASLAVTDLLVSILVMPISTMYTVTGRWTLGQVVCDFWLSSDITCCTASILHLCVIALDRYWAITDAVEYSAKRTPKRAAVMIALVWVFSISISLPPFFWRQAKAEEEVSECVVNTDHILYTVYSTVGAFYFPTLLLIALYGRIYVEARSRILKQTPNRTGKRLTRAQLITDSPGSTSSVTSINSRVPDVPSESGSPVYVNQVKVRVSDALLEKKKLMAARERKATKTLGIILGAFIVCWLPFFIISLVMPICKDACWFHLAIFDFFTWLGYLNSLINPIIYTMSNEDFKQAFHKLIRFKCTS

[9] = biological target: T4, Adrenergic receptor alpha-2 (Homo sapiens, UniProt P08913+P18825+P18089); test: Inhibitory concentration against alpha-2 adrenergic receptor; assay type: protein assay
T4 sequence (P08913 whole entry): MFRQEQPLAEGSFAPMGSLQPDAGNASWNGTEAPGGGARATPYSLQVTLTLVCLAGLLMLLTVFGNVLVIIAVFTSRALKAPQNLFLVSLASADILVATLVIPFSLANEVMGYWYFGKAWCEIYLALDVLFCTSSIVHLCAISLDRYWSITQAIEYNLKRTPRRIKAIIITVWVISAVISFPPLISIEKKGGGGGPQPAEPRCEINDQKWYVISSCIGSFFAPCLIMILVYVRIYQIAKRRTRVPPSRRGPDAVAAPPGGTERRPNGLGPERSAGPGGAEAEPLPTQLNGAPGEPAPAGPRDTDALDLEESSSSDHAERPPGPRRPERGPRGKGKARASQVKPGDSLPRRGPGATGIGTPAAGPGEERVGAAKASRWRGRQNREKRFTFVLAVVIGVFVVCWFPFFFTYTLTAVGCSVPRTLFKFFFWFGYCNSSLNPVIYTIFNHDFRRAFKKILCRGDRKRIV
T4 sequence (P18825 whole entry): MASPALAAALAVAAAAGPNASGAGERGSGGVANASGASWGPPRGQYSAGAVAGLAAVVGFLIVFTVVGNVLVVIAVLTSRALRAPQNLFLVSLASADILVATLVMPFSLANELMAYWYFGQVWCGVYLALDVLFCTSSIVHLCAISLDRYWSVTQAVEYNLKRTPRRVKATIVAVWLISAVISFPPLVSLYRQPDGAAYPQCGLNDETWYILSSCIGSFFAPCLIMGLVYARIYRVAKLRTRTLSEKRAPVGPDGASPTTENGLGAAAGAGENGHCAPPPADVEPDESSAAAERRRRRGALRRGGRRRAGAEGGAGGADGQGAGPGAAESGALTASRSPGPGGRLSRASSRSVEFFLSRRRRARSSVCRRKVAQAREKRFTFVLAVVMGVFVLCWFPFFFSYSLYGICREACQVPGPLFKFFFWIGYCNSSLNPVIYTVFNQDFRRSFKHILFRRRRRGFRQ
T4 sequence (P18089 whole entry): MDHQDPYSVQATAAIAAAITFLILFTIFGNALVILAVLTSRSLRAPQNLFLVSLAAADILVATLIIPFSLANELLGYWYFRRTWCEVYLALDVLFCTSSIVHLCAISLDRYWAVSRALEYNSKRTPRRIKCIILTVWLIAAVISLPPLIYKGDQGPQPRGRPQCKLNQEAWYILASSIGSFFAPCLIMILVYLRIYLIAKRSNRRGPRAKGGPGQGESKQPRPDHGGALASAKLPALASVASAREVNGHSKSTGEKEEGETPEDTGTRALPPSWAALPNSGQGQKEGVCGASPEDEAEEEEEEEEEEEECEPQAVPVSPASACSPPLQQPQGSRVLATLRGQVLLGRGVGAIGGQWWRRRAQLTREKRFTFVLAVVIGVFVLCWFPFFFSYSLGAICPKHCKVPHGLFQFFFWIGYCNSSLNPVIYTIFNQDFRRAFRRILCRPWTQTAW

[10] = biological target: T1, 5-hydroxytryptamine receptor 2C; test: Inhibitory concentration against 5-hydroxytryptamine 2C receptor expressed in CHO-K1 cells using [3H]mesulergine; assay type: cell-based; summary of the method: as §1
[11] = biological target: T5, Muscarinic acetylcholine receptor M2 (Homo sapiens, UniProt P08172); test: Inhibitory concentration against muscarinic acetylcholine receptor M2
T5 sequence (P08172 whole entry): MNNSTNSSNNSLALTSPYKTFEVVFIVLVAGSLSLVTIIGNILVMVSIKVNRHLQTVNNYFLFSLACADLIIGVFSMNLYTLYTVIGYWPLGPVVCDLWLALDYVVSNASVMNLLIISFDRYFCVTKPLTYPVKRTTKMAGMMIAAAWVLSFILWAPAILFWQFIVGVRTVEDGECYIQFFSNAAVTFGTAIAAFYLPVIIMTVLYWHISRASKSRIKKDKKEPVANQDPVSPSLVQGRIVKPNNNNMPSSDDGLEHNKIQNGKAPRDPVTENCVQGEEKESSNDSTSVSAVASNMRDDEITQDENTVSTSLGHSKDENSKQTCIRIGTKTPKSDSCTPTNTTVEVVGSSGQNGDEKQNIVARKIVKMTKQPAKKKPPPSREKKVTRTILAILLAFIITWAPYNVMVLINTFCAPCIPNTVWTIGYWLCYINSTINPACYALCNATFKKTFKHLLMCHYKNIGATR

[12] = biological target: T6, Muscarinic acetylcholine receptor M1 (Homo sapiens, UniProt P11229); test: Inhibitory concentration against muscarinic acetylcholine receptor M1
T6 sequence (P11229 whole entry): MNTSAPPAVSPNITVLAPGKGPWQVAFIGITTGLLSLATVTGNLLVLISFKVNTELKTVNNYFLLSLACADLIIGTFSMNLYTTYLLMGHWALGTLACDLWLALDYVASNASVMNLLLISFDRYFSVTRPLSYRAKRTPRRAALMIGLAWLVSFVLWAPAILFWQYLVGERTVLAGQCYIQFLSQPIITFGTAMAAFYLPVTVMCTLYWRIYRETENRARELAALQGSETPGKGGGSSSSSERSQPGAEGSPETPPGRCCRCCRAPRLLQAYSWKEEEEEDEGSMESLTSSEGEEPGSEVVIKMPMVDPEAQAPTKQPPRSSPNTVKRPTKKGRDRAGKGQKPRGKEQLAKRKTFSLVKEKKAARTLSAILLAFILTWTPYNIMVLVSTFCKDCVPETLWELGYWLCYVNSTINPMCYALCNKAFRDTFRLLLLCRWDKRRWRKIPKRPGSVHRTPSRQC

D(3) dopamine receptor = D(3) dopamine receptor (Homo sapiens, UniProt P35462); test: Inhibitory concentration against dopamine receptor D3
Chain of D(3) dopamine receptor (P35462 whole entry): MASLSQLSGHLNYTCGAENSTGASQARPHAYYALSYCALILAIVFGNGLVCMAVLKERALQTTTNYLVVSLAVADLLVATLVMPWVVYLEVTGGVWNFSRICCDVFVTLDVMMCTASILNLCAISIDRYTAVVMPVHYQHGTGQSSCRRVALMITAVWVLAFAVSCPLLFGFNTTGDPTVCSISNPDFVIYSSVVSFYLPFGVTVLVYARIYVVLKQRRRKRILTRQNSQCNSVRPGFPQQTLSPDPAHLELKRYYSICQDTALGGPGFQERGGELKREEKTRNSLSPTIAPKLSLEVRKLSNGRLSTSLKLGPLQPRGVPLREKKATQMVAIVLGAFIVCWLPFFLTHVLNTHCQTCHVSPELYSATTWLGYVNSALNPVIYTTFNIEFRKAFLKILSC

D(1A) dopamine receptor = D(1A) dopamine receptor (Homo sapiens, UniProt P21728); test: Inhibitory concentration against dopamine receptor D1
Chain of D(1A) dopamine receptor (P21728 whole entry): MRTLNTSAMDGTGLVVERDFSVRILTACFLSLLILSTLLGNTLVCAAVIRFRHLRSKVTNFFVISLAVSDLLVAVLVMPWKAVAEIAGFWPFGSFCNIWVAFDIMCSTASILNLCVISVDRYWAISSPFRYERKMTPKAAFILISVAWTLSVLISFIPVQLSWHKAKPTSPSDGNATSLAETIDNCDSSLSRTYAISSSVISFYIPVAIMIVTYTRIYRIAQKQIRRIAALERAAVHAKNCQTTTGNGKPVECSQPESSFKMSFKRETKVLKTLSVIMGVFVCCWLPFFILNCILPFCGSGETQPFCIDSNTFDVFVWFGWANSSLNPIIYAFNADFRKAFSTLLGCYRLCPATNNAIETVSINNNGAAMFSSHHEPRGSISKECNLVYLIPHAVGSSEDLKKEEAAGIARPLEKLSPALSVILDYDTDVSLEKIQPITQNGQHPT

[13] = biological target: 5-hydroxytryptamine receptor 2A (Homo sapiens, UniProt P28223); test: Inhibitory concentration against 5-hydroxytryptamine 2A receptor
Chain of 5-hydroxytryptamine receptor 2A (P28223 whole entry): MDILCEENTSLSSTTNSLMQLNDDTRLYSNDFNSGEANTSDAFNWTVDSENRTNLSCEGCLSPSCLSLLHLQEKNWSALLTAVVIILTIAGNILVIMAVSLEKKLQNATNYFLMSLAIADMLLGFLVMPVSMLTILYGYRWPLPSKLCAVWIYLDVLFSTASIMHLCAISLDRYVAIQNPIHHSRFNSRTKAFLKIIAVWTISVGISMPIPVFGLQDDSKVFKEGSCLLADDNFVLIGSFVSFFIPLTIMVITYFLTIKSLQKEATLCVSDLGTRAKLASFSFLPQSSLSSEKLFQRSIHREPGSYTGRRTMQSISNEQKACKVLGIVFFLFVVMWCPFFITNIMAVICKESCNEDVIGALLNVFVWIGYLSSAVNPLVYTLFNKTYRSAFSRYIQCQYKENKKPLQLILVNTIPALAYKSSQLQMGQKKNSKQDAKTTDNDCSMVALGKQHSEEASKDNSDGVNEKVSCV

Histamine H2 receptor [14] = biological target: T2, Histamine H2 receptor; test: Inhibitory concentration against histamine H2 receptor
Histamine H1 receptor [15] = biological target: T3, Histamine H1 receptor; test: Inhibitory concentration against histamine H1 receptor

- IC50 [1]: 18000 nM
Compound: Cc1cc(NC(C)CN(C)C)nc2ccc(NC(=O)/C=C/c3ccc(OC(F)(F)F)cc3)cc12 (stereo not drawn)

- inhibition [2]: 52%
Compound: CCOc1ccc(/C=C/C(=O)Nc2ccc3nc(N4CCN(C)CC4)cc(C)c3c2)cc1OC

- IC50 [3]: 6300 nM
Compound: Cc1cc(N2CCC(N3CCCC3)CC2)nc2ccc(NC(=O)COc3ccc(OC(F)(F)F)cc3)cc12

- solubility kinetic ([4]; PBS): 120 µM (≈ 56.9 µg/mL)
Compound: Cc1cc(N2CCN(C)CC2)nc2ccc(NC(=O)COc3ccc(OC(F)(F)F)cc3)cc12

- IC50 (Histamine H2 receptor [5]): 860 nM
- IC50 (Histamine H1 receptor [6]): > 10000 nM
- IC50 [7]: 10000 nM
- IC50 [8]: 800 nM
- IC50 [9]: 1300 nM
- IC50 [10]: 900 nM
- IC50 [11]: 480 nM
- IC50 [12]: 1300 nM
- IC50 (D(3) dopamine receptor): 2300 nM
- IC50 (D(1A) dopamine receptor): 900 nM
- IC50 [13]: 1900 nM
Compound: Cc1cc(N(C)CCN(C)C)nc2ccc(NC(=O)/C=C/c3ccc(OC(F)(F)F)cc3)cc12

- inhibition [2]: 40%
Compound: CCN1CCN(c2cc(C)c3cc(NC(=O)c4ccc(OC)cc4)ccc3n2)CC1

- inhibition [2]: 47%
Compound: COc1ccc(OC)c(/C=C/C(=O)Nc2ccc3nc(N4CCN(C)CC4)cc(C)c3c2)c1

- solubility kinetic ([4]; buffer): 25 µM (≈ 11.1 µg/mL)
- IC50 [1]: 2000 nM
- IC50 [3]: 3700 nM
Compound: Cc1cc(N2CCNCC2)nc2ccc(NC(=O)COc3ccc(Cl)cc3Cl)cc12

- solubility kinetic ([4]; PBS): 5 µM (≈ 2.17 µg/mL)
- IC50 [1]: 5900 nM
- IC50 [3]: > 10000 nM
Compound: Cc1cc(N(C)CCO)nc2ccc(NC(=O)COc3ccc(Cl)cc3Cl)cc12

- solubility kinetic ([4]; buffer): 100 µM (≈ 44.7 µg/mL)
- IC50 [1]: 770 nM
Compound: CNCCN(C)c1cc(C)c2cc(NC(=O)COc3ccc(Cl)cc3Cl)ccc2n1

Compound: Cc1cc(OCCN(C)C)nc2ccc(NC(=O)COc3ccc(Cl)cc3Cl)cc12
- IC50 [7]: > 10000 nM
- IC50 [8]: 200 nM
- IC50 [9]: 250 nM
- IC50 [11]: 4500 nM
- IC50 [1]: 2600 nM and 2500 nM
- IC50 [12]: 1700 nM
- IC50 (D(3) dopamine receptor): 1.3 nM
- IC50 (Histamine H2 receptor [14]): 870 nM
- IC50 (Histamine H1 receptor [15]): 3500 nM
- IC50 (D(1A) dopamine receptor): 7500 nM
- IC50 [13]: 610 nM
- IC50 [3]: 8700 nM

Compound: Cc1cc(N(C)CCO)nc2ccc(NC(=O)/C=C/c3ccc(OC(F)(F)F)cc3)cc12
- IC50 [1]: > 10000 nM
- IC50 [3]: 6400 nM

Compound: Cc1cc(N2CCN(C)CC2)nc2ccc(NC(=O)COc3ccc(Cl)cc3Cl)cc12
- solubility kinetic ([4]; buffer): 25 µM (≈ 11.5 µg/mL)
- IC50 [1]: 610 nM
- IC50 [3]: > 10000 nM

- inhibition [2]: 71%
Compound: CCN1CCN(c2cc(C)c3cc(NC(=O)c4cc(=O)c5ccccc5o4)ccc3n2)CC1
